Here are results for 43 molecules from ChEMBL document CHEMBL1124660, “Synthesis and in vitro aldose reductase inhibitory activity of compounds containing an N-acylglycine moiety” (J Med Chem, 1989).

Assay [1] deals with T1, Aldo-keto reductase family 1 member B1 (Rattus norvegicus, UniProt P07943). Briefly: Inhibition of aldose reductase from rat lens. Value ranges from 140 - 580. The gist of the method:
(§1)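 Rat lens aldose reductase was the 40% ammonium sulfate supernatant. Assay at 30 °C in 0.1 M phosphate, pH 6.2, with 0.104 mM NADPH and 10 mM DL-glyceraldehyde, following NADPH decrease at 340 nm over 3.0 min. At least four inhibitor concentrations, three or more determinations each.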

Assay [2] concerns the target T1, Aldo-keto reductase family 1 member B1. Briefly: Inhibition of aldose reductase from rat lens. Value ranges from 35-160. The gist of the method:
as §1

For assay [3], the target named is Aldo-keto reductase family 1 member B1 (Rattus norvegicus) (UniProt P07943). Briefly: Compound was evaluated at 100 uM for the ability to inhibit partially purified aldose reductase obtained from rat lens. In short, it runs like this: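 Enzyme: 40%-saturation ammonium sulfate supernatant from homogenized rat lenses, diluted so the control rate was about 0.0100 absorbance/min. Reaction at 30 °C in 0.1 M phosphate, pH 6.2, with 0.104 mM NADPH and 10 mM DL-glyceraldehyde, started by substrate. NADPH loss was read at 340 nm for 3.0 min after a 1.0 min lag. Percent inhibition at 100 µM was taken against the substrate-only control.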

Assay [4] addresses T1, Aldo-keto reductase family 1 member B1. Nature of the assay: Inhibition of aldose reductase from rat lens. Value ranges from 20 - 160. In short, it runs like this: as §1
Assay [5] shares this target. Nature of the assay: Inhibition of aldose reductase from rat lens. Value ranges from 110 - 430. The gist of the method: as §1
Assay [6] has the same target. Briefly: Inhibition of aldose reductase from rat lens. Value ranges from 0.6 - 47. The gist of the method:
as §1

Assay [7] shares this target. Nature of the assay: Inhibition of aldose reductase from rat lens. Value ranges from 16 - 360. The gist of the method: as §1
Assay [8] shares this target. Nature of the assay: Inhibition of aldose reductase from rat lens. Value ranges from 10 - 1300. The gist of the method:
as §1

For assay [9] the target is unchanged. Nature of the assay: Inhibition of aldose reductase from rat lens. Value ranges from 300 - 1100. The gist of the method: as §1
The target is the same in assay [10]. Briefly: Inhibition of aldose reductase from rat lens. Value ranges from 1.0 - 34. The gist of the method:
as §1

For assay [11] the target is unchanged. Briefly: Inhibition of aldose reductase from rat lens. Value ranges from 17 - 720. The gist of the method:
as §1

For assay [12] the target is unchanged. Nature of the assay: Inhibition of aldose reductase from rat lens. Value ranges from 300 - 2000. In short, it runs like this: as §1
For assay [13] the target is unchanged. Briefly: Inhibition of aldose reductase from rat lens. Value ranges from 25-64. The gist of the method:
as §1

For assay [14] the target is unchanged. Nature of the assay: Inhibition of aldose reductase from rat lens. Value ranges from 0.5 - 16. In short, it runs like this:
as §1

Assay [15] has the same target. Briefly: Inhibition of aldose reductase from rat lens. Value ranges from 1.5 - 16. In short, it runs like this: as §1
Assay [16] shares this target. Nature of the assay: Inhibition of aldose reductase from rat lens. Value ranges from 8.5 - 410. The gist of the method:
as §1

The target is the same in assay [17]. Nature of the assay: Inhibition of aldose reductase from rat lens. Value ranges from 6 - 14. In short, it runs like this: as §1
Assay [18] has the same target. Briefly: Inhibition of aldose reductase from rat lens. Value ranges from 7 - 33. In short, it runs like this: as §1
For assay [19] the target is unchanged. Nature of the assay: Inhibition of aldose reductase from rat lens. Value ranges from 0.15 - 3.3. The gist of the method: as §1
Assay [20] has the same target. Briefly: Inhibition of aldose reductase from rat lens. Value ranges from 0.02 -0.64. In short, it runs like this:
as §1

Assay [21] has the same target. Nature of the assay: Inhibition of aldose reductase from rat lens. Value ranges from 0.3 - 2.3. The gist of the method: as §1
For assay [22] the target is unchanged. Briefly: Inhibition of aldose reductase from rat lens. Value ranges from 10 - 520. The gist of the method:
as §1

Assay [23] has the same target. Nature of the assay: Inhibition of aldose reductase from rat lens. Value ranges from 10 - 42. The gist of the method: as §1
Assay [24] has the same target. Nature of the assay: Inhibition of aldose reductase from rat lens. Value ranges from 4.9 - 23. In short, it runs like this:
as §1

The target is the same in assay [25]. Briefly: Inhibition of aldose reductase from rat lens. Value ranges from 5 - 97. The gist of the method: as §1
The target is the same in assay [26]. Briefly: Inhibition of aldose reductase from rat lens. Value ranges from 50 - 650. In short, it runs like this: as §1
Assay [27] has the same target. Briefly: Inhibition of aldose reductase from rat lens. Value ranges from 9 - 69. In short, it runs like this: as §1
The target is the same in assay [28]. Briefly: Inhibition of aldose reductase from rat lens. Value ranges from 3 - 300. The gist of the method:
as §1

The target is the same in assay [29]. Briefly: Inhibition of aldose reductase from rat lens. Value ranges from 280 - 490. In short, it runs like this:
as §1

The target is the same in assay [30]. Briefly: Inhibition of aldose reductase from rat lens. Value ranges from 7 - 130. In short, it runs like this:
as §1

Assay [31] has the same target. Nature of the assay: Inhibition of aldose reductase from rat lens. Value ranges from 32 - 110. In short, it runs like this: as §1
The target is the same in assay [32]. Nature of the assay: Inhibition of aldose reductase from rat lens. Value ranges from 40 - 680. In short, it runs like this:
as §1

Assay [33] has the same target. Briefly: Inhibition of aldose reductase from rat lens. Value ranges from 10 - 130. In short, it runs like this: as §1
For assay [34] the target is unchanged. Nature of the assay: Inhibition of aldose reductase from rat lens. Value ranges from 0.1 - 7. The gist of the method:
as §1

Each structure is given as a SMILES string.

For orientation: IC50 means the midpoint of a concentration-inhibition curve. Read a low IC50 as greater potency. `O=C(O)CNC(=O)c1ccc([N+](=O)[O-])cc1`: the IC50 in assay [1] was found to be 280 µM.

`COc1ccc(C(=O)NCC(=O)O)cc1` showed an IC50 in assay [2] of 71 µM.

By inhibition is commonly meant the percentage by which the read-out fell short of the control. Lower therefore signals little suppression. `CC(NC(=O)c1ccccc1)C(=O)O` (stereo not drawn) displayed an inhibition in [3] of 14%.

`CC(=O)N(CC(=O)O)c1ccc(N)cc1` yielded an IC50 in assay [4] of 55 µM.

For the molecule `Cc1ccc(C(=O)NCC(=O)O)cc1`, the IC50 in assay [5] came to 220 µM.

`CC(=O)N(CC(=O)O)c1ccc([N+](=O)[O-])cc1` yielded an IC50 in assay [6] of 5.8 µM.

Molecule `CC(=O)N(c1ccc(C)cc1)C(C)C(=O)O` (stereo not drawn) displayed an IC50 in assay [7] of 128 µM.

On to `O=C(O)CNC(=O)c1cccc([N+](=O)[O-])c1`, for which, in [3], the inhibition came to 32%.

`CC(=O)N(c1ccccc1)C(C)C(=O)O` (stereo not drawn) gave an IC50 in assay [8] of 200 µM.

Turning to `O=C(O)CNC(=O)c1ccc(Cl)cc1` [4-CHLOROHIPPURIC ACID], the IC50 in [9] turned out to be 550 µM.

In turn, `O=C(O)CN(C(=O)c1cccc2ccccc12)c1ccccc1` registered an IC50 in [10] of 5.8 µM.

Regarding `Cc1ccc(C(=O)NC(C)C(=O)O)cc1` (stereo not drawn), the inhibition in [3] came to 19%.

`CC(=O)N(CC(=O)O)c1cccc2ccccc12` returned an inhibition in [3] of 20%.

`CC(=O)N(c1ccc(Cl)cc1)C(C)C(=O)O` (stereo not drawn) gave an IC50 in assay [11] of 110 µM.

With `COc1ccc(N(C(C)=O)C(C)C(=O)O)cc1` (stereo not drawn), the IC50 in assay [12] turned out to be 950 µM.

In assay [13], `O=C(O)CNC(=O)c1ccc2ccccc2c1` returned an IC50 of 40 µM.

Consider `Cc1ccc(N(CC(=O)O)C(=O)c2ccccc2)cc1`, for which the IC50 in assay [14] amounted to 3 µM.

As to `O=C(O)CN(C(=O)c1ccccc1)c1ccc(Cl)cc1`, the IC50 in assay [15] amounted to 5 µM.

In assay [16], `O=C(O)Cn1c(=O)c2ccccc2c(=O)c2ccccc21` gave an IC50 of 65 µM.

Turning to `O=C(O)CN(C(=O)c1ccccc1)c1ccccc1`, half-maximal inhibition in assay [17] (IC50) required 9.5 µM.

In turn, `CC(=O)N(CC(=O)O)c1ccc(C)cc1` registered an IC50 in assay [18] of 15 µM.

In the case of `CC(=O)N(CC(=O)O)c1cccc(C)c1`, the inhibition in assay [3] turned out to be 10%.

On to `O=C(O)CN1C(=O)c2cccc3cccc1c23`, for which, in [19], the IC50 was determined as 670 nM.

Regarding `O=C(O)CN(C(=O)c1cccc([N+](=O)[O-])c1)c1ccc([N+](=O)[O-])cc1`, the IC50 in [20] was found to be 130 nM.

Take `Nc1ccc(C(=O)NCC(=O)O)cc1`: the inhibition in [3] stood at 22%.

In turn, `O=C(O)CN(C(=O)c1ccccc1)c1cccc([N+](=O)[O-])c1` showed an IC50 in [21] of 860 nM.

`COc1ccc(C(=O)NC(C)C(=O)O)cc1` (stereo not drawn) showed an inhibition in assay [3] of 38%.

For `O=C(O)CN1C(=O)c2ccccc2CCc2ccccc21`, the IC50 in assay [22] was 79 µM.

In assay [23], `CC(=O)N(CC(=O)O)c1cccc([N+](=O)[O-])c1` gave an IC50 of 27 µM.

As for `O=C(O)Cn1c(=O)c2ccccc2c2ccccc21`, 10.7 µM corresponded to half-maximal inhibition in assay [24] (IC50).

`CC(=O)N(CC(=O)O)c1ccccc1` showed an IC50 in [25] of 21 µM.

In assay [26], `O=C(O)CN(C(=O)c1ccccc1)c1cccc2ccccc12` had an IC50 of 230 µM.

In assay [3], `Nc1ccccc1C(=O)NCC(=O)O` showed an inhibition of 16%.

Molecule `CC(=O)N(CC(=O)O)c1ccc(Cl)cc1` yielded an IC50 in assay [27] of 25 µM.

In assay [28], `O=C(O)CNC(=O)c1ccccc1Cl` gave an IC50 of 31 µM.

In assay [3], `Nc1cccc(C(=O)NCC(=O)O)c1` gave an inhibition of 36%.

`O=C(O)CNC(=O)c1ccccc1` [HIPPURIC ACID] gave an IC50 in [29] of 330 µM.

In assay [30], `COc1ccc(N(CC(=O)O)C(C)=O)cc1` gave an IC50 of 80 µM.

`O=C(O)CNC(=O)c1ccccc1[N+](=O)[O-]` displayed an IC50 in assay [31] of 58 µM.

In turn, `CC(=O)N(CC(=O)O)c1ccccc1C` registered an inhibition in [3] of 14%.

For `O=C(O)CN(C(=O)c1ccccc1)c1ccc2ccccc2c1`, it took 220 µM to reach half-maximal inhibition in [32] (IC50).

For the molecule `CC(=O)N(CC(=O)O)c1ccc(O)cc1`, in [33], it took 34 µM to reach half-maximal inhibition (IC50).

As for `COc1ccc(N(CC(=O)O)C(=O)c2ccccc2)cc1`, in assay [34], half-maximal inhibition (IC50) was put at 960 nM.
